Data: PubChem BioAssay AID651876 (Broad Institute, 2012)
Active and inactive are the calls of the source.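 The calls were made as follows: active = inhibition above 20% at 50 µM; inactive = the rest.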

Molecular target: Kelch-like ECH-associated protein 1 (Homo sapiens) (UniProt Q14145)
Assay: Keap1 Kelch binding to Nrf2 peptide inhibition, confirmation, orthogonal assay for Keap1-Nrf2 interaction inhibitor project, biophysical, competitive SPR, dry powder (AID 651876)
Details: stronger effect = higher value
Method in brief: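 Test system: Keap1 Kelch domain, biochemical. Quantity: 40 nM Kelch domain. Also added: biotinylated 16mer Nrf2 peptide captured on streptavidin CM5 surface. Doses: compound at 5 or 50 µM. Times: room-temperature preincubation, 25 °C binding. Signal: Double-referenced surface plasmon resonance, initial association-phase slopes. Measure: % inhibition via free Kelch domain fraction.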

Chain of Kelch-like ECH-associated protein 1 (Homo sapiens) (Q14145 whole entry, looked up): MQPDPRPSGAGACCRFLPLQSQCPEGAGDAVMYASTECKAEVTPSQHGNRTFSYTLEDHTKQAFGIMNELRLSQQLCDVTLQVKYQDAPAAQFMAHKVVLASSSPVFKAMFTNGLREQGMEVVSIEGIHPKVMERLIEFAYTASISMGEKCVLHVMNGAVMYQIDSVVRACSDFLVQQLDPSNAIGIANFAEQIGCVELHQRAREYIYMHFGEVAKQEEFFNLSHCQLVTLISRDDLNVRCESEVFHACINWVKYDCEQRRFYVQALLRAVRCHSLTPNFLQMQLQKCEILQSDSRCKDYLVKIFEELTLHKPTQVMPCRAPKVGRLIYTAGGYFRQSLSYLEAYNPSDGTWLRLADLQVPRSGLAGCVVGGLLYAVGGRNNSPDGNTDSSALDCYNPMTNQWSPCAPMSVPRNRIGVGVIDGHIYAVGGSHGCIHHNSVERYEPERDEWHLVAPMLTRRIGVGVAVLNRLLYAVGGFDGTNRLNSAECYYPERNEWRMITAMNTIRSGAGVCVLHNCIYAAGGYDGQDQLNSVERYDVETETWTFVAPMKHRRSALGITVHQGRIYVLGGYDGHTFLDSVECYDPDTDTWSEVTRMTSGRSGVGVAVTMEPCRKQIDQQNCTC

inhibition (at 50 µM) | inhibition (inhibition, at 5 µM) | Structure (SMILES)
24.9% | -1.2% | O=C(NC[C@@H]1c2ccccc2CCN1C(=O)[C@@H]1CCCC[C@@H]1C(=O)O)c1ccc(CN2CCOCC2)cc1
10.5% (inactive) | -5.37% | Cc1ccc(S(=O)(=O)NC2=CC(=N[C@@H](C)C(=O)OC(C)(C)C)C(=O)c3ccccc32)c(C)c1
